Assay results from different studies.

C=C(F)C(=O)N1CCN(c2nc(OC[C@@H]3CCCN3C)nc3c2CCN(c2cccc4cccc(Cl)c24)C3)C[C@@H]1CC#N has a GI50 of 2.22 µM (NCI-H1437; cell growth or viability, ATP luminescence; 5 days).
The IC50 of Cc1ccc2nc(-c3c4ccccc4cc4ccccc34)[nH]c2c1 is reported as 27 µM (human Rhabdomyosarcoma cell; cell growth or viability, MTT; 48 h).
The IC50 of COc1cc(/C=C/C(=O)/C=C(O)/C=C/c2ccc[nH]2)ccc1O is reported as 24.1 µM (CHO-K1; cell growth or viability, MTT; 72 h).
CCC[C@@H]1CNC(=O)C(=O)N1C[C@@H]1CCCN1C[C@H](Cc1ccc(O)cc1)N1C[C@@H](Cc2ccc(O)cc2)N(CC(CC)c2ccccc2)C(=O)C1=O (stereo partly shown) gave an inhibition of 0% (CHO-K1; cell growth or viability, ATP luminescence; 100 µM).
The CC50 of N#C[Se]CC1Cc2ccc(Oc3ccccc3)cc2O1 (racemic) is reported as greater than 20 µM (Vero; cell growth or viability; 72 h).
With Cc1ccc(/C=N/NC(=O)c2ccc(Nc3cc(C)nc4c(O)cccc34)cc2)cc1 the inhibition was 50.8% (SMMC-7721; cell growth or viability, MTT; 20 µM).
For FC(F)(F)[Se]CCOc1cccc(Oc2ccccc2)c1, the CC50 was greater than 20 µM (Vero; cell growth or viability; 72 h).
The IC50 of COc1ccc(-c2nc3ccc(C)cc3[nH]2)cc1OC is reported as greater than 100 µM (human Rhabdomyosarcoma cell; cell growth or viability, MTT; 48 h).
With COc1cc(Nc2nccc(-c3cnn4nc(OC)ccc34)n2)cc(C(F)(F)F)c1 the IC50 was 1.4 µM (OV56; cell growth or viability, ATP luminescence).
With Cc1cc(Nc2ccc(C(=O)N/N=C/c3ccc[nH]3)cc2)c2cccc(O)c2n1 the inhibition was 16.1% (SMMC-7721; cell growth or viability, MTT; 20 µM).
COc1ccc(-c2ccc(/C(C)=N/O)c(O)c2Cl)cc1 gave a viability of 73% (NCI-H1299; cell growth or viability, MTT; 30 µM, 48 h).
Cc1cccc(/C=N/NC(=O)c2ccc(Nc3cc(C)nc4c(O)cccc34)cc2)n1 has an inhibition of 19.9% (SMMC-7721; cell growth or viability, MTT; 20 µM).
Clc1ccc(-c2nc3ccccc3[nH]2)cc1Cl has an IC50 of 10.4 µM (human Rhabdomyosarcoma cell; cell growth or viability, MTT; 48 h).
COc1cc(/C=C/c2cc(/C=C/c3cccnc3)[nH]n2)ccc1O has an IC50 of 13.6 µM (CHO-K1; cell growth or viability, SRB; 72 h).
Cc1cc(Nc2ccc(C(=O)N/N=C/c3ccc(N(C)C)cc3)cc2)c2cccc(O)c2n1 has an inhibition of 33.6% (SMMC-7721; cell growth or viability, MTT; 20 µM).
The IC50 of CC(C)C[C@H](NC(=O)[C@H](Cc1ccccc1)NC(=O)c1cnccn1)B(O)O is reported as 0.0076 µM (COR-L279; cell growth or viability, ATP luminescence).
Clc1ccc(-c2nc3ccccc3[nH]2)cc1 gave an IC50 of greater than 100 µM (human Rhabdomyosarcoma cell; cell growth or viability, MTT; 48 h).
For CC(=O)c1cccc(N=Nc2c(C(=O)O)cc(O)c(O)c2O)c1, the inhibition was 43% (RAW264.7; IL-6 release, inhibitor, ELISA; 10 µM, LPS-stimulated).
CCn1cc(-c2cccc(C(F)(F)F)c2)c2sc(C(=N)NC3CCS(=O)(=O)CC3)cc2c1=O gave an EC50 of 0.433 µM (HL-60; cell growth or viability; 7 days).
With Cc1cc(Nc2ccc(C(=O)N/N=C/c3nc4ccccc4[nH]3)cc2)c2cccc(O)c2n1 the inhibition was 28.3% (SMMC-7721; cell growth or viability, MTT; 20 µM).
For Cc1cc(Nc2ncc(Cl)c(Nc3ccccc3S(=O)(=O)C(C)C)n2)c(OC(C)C)cc1C1CCNCC1, the inhibition was 64.2% (NCI-H3122; cell growth or viability, MTT; 0.08 µg/mL, 72 h).
For COc1ccc(-c2nc3ccc(C)cc3[nH]2)cc1O, the IC50 was 48.7 µM (human Rhabdomyosarcoma cell; cell growth or viability, MTT; 48 h).
COc1cc(/C=C/c2cc(/C=C/c3ccncc3)[nH]n2)ccc1O has an IC50 of 32.2 µM (CHO-K1; cell growth or viability, MTT; 72 h).
For COc1ccc(-c2ccc(-c3ccc(C(=N)N)nc3)s2)cc1, the GI50 was 1.8 µM (M14; cell growth or viability, SRB).
CS(=O)(=O)CCNCc1ccc(-c2ccc3ncnc(Nc4ccc(OCc5cccc(F)c5)c(Cl)c4)c3c2)o1 gave an EC50 of 41 µM (NCI-H1299; cell growth or viability, MTT; 72 h).
c1cncc(-c2nc3ccccc3[nH]2)c1 has an IC50 of 87.7 µM (human Rhabdomyosarcoma cell; cell growth or viability, MTT; 48 h).
The viability of C/C(=N\O)c1ccc(-c2ccc(O)c(C)c2)c(Cl)c1O is reported as 62% (NCI-H1299; cell growth or viability, MTT; 30 µM, 48 h).
O=C(/C=C(O)/C=C/c1ccncc1)/C=C/c1c[nH]c2ccccc12 has an IC50 of 66.3 µM (CHO-K1; cell growth or viability, SRB; 72 h).
With C/C(=N\O)c1ccc(-c2ccc(OC(F)(F)F)cc2)c(Cl)c1O the viability was 106% (NCI-H1299; cell growth or viability, MTT; 30 µM, 48 h).
CN(C)c1ccc(-c2nc3ccccc3[nH]2)cc1 gave an IC50 of 50.5 µM (human Rhabdomyosarcoma cell; cell growth or viability, MTT; 48 h).
Cn1nnc2c(C(N)=O)ncn2c1=O gave an EC50 of 491 µM (MKN-45; cell growth or viability).
For C[C@@H](Oc1cc(-c2cnn(C3CCNCC3)c2)cnc1N)c1c(Cl)ccc(F)c1Cl, the inhibition was 52.9% (NCI-H3122; cell growth or viability, MTT; 0.2 µg/mL, 72 h).
The IC50 of Oc1ccc(Br)cc1-c1nc2ccccc2[nH]1 is reported as 7.25 µM (human Rhabdomyosarcoma cell; cell growth or viability, MTT; 48 h).
COc1ccc(-c2ccc(/C(C)=N/O)c(O)c2Cl)cc1Cl has a viability of 65% (NCI-H1299; cell growth or viability, MTT; 30 µM, 48 h).
The GI50 of C=CC(=O)N1CCN(c2nc(=O)n(-c3c(C)ccnc3C(C)C)c3nc(-c4c(O)cccc4F)c(F)cc23)[C@@H](C)C1 is reported as greater than 10 µM (NCI-H1437; cell growth or viability, ATP luminescence; 5 days).
With C=CC(=O)N1CCC[C@@H](n2nc(-c3ccc(Oc4ccccc4)cc3)c3c(N)ncnc32)C1 the GI50 was 0.57 µM (BCWM1; cell growth or viability; 48 h).
The inhibition of COc1ccc(/C=N/NC(=O)c2ccc(Nc3cc(C)nc4c(O)cccc34)cc2)cc1O is reported as 30.3% (SMMC-7721; cell growth or viability, MTT; 20 µM).
O=C1CCC(N2C(=O)c3ccc(NS(=O)(=O)c4ccccc4OC(F)(F)F)cc3C2=O)C(=O)N1 (stereo not shown) has an EC50 of 4.25e-05 µM (MHHCALL4; cell growth or viability, ATP luminescence).
Cc1cc(Nc2ccc(C(=O)N/N=C/c3cccs3)cc2)c2cccc(O)c2n1 gave an inhibition of 40.7% (SMMC-7721; cell growth or viability, MTT; 20 µM).
O=C(/C=C(O)/C=C/c1ccc[nH]1)/C=C/c1c[nH]c2ccccc12 has an IC50 of 11 µM (CHO-K1; cell growth or viability, MTT; 72 h).
With C/C(=N\O)c1ccc(-c2cccc(OC(F)(F)F)c2)c(Cl)c1O the viability was 83% (NCI-H1299; cell growth or viability, MTT; 30 µM, 48 h).
COc1cc(/C=C/C(=O)/C=C(O)/C=C/c2cccc3cnccc23)ccc1O has an IC50 of 7.6 µM (CHO-K1; cell growth or viability, MTT; 72 h).
For N#CSCCOc1ccccc1Oc1ccccc1, the CC50 was greater than 20 µM (Vero; cell growth or viability; 72 h).
